According to paper PMC5901702 (Journal of biomolecular screening, 2012):

Columns and labels:
[1] = target: T1, rat IDE (Rattus norvegicus, UniProt P35559); assay type: biochemical; settings: 100 µM compound; a-factor–based substrate 50 µM; 0.1 M KPi pH 7.6; relative to DMSO-treated control = 100%
T1 sequence (P35559 1-1019): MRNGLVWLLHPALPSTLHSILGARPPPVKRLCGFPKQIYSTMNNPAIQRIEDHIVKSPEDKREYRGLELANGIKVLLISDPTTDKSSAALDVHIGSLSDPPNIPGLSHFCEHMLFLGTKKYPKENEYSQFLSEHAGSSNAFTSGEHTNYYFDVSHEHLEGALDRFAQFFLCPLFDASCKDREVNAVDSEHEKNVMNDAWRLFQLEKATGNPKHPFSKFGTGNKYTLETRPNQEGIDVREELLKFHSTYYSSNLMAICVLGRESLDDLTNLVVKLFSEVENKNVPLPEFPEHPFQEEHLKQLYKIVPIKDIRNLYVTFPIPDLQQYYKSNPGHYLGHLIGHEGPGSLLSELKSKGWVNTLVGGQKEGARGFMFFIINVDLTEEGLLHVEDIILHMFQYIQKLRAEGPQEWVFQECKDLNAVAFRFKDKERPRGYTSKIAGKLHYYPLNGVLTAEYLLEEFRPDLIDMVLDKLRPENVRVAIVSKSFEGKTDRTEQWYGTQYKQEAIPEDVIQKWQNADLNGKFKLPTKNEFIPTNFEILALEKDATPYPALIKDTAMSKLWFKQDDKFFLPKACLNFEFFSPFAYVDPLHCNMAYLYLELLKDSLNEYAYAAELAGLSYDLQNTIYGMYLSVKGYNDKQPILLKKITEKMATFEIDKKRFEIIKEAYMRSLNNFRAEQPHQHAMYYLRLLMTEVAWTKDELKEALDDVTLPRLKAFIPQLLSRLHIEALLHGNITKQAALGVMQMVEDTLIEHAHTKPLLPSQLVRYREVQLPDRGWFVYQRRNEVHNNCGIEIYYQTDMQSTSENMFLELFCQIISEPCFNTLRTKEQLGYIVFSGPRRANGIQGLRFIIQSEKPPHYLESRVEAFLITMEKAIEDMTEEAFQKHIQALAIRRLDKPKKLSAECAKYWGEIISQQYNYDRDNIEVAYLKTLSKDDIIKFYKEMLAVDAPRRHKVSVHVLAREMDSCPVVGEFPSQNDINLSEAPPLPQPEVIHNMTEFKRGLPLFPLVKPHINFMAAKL
Procedure, shortened: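 Then mixed 1:1 with substrate. Fluorescence was followed for 60 min, and rates were taken from the 15–30 min window. Activity was normalized by the trypsin/pronase approach.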

[2] = target: T2, Ste23p (Saccharomyces cerevisiae, UniProt Q06010); experiment: Target specificity: Ste23p activity with a-factor–based peptide; assay type: biochemical, yeast; settings: 100 µM compound; 30 °C; relative to DMSO control = 100%
T2 sequence (Q06010 1-1027): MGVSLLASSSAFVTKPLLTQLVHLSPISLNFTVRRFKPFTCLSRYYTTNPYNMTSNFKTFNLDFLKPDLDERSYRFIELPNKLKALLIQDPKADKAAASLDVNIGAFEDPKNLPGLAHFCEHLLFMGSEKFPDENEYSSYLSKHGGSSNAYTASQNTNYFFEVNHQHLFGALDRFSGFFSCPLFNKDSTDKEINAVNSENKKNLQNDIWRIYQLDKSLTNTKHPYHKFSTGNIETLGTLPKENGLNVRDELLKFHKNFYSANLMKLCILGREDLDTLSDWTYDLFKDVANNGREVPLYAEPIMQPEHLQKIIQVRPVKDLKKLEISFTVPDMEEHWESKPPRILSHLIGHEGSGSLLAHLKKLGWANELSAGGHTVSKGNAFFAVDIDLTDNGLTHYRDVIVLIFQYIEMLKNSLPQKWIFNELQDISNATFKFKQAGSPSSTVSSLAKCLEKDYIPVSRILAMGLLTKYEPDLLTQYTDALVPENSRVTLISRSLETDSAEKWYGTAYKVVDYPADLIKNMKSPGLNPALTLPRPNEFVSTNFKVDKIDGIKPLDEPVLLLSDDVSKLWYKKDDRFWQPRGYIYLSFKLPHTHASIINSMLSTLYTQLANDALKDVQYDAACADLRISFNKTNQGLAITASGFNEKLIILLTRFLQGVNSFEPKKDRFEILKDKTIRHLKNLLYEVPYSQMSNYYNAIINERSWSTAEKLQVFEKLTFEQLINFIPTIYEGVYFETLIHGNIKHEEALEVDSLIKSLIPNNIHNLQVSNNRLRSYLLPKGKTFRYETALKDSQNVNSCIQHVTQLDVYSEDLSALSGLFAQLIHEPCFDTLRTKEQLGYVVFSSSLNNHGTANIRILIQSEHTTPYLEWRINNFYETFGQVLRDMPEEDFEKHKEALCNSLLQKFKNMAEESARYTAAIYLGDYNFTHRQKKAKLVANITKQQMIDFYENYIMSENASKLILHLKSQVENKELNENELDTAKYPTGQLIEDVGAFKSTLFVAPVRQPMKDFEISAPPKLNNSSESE
Procedure, shortened: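 Single-dose specificity assay with a-factor–based fluorogenic peptide (50 µM) in 0.1 M KPi pH 7.6. Ste23p was used at 10 µg/mL and 30 °C; trypsin and pronase E at 0.5 µg/mL each under the 37 °C HTS conditions. Enzymes were preincubated 10 min with 100 µM compound. Triplicate rates were normalized by trypsin/pronase full digestion and given relative to DMSO control (100%).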

[3] = target: T1, rat IDE; experiment: Dose-response of rat IDE activation; assay type: biochemical; settings: for dose-response profile: rat IDE activation, a-factor–based substrate
Procedure, shortened: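 Rat IDE (10 µg/mL) in 0.1 M KPi pH 7.6 was preincubated 10 min at 37 °C with activator (up to 1 mM), then mixed 1:1 with a-factor–based fluorogenic substrate (50 µM final). Fluorescence (320 ex) was read over 60 min and rate taken from the 15–30 min window. Baseline was subtracted and rates normalized to trypsin/pronase E full digestion. AC50 came from best-fit curves, or [Max]50 where the curve was not sigmoidal.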

[4] = tested on: yeast y272 cotransformed with pWS192 and pWS496; experiment: Yeast toxicity assay; assay type: cell-based; settings: for yeast saturation density relative to DMSO-treated control: 100 µM compound, 44 h at 30 °C; for yeast saturation density relative to DMSO-treated culture: lower concentrations of compounds
Procedure, shortened: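 Saturated starter culture of y272 carrying pWS192 (MFA1) and pWS496 (PGK-driven HA-tagged rat IDE) was diluted 1:2000 into SC-UW and treated with DMSO or compound (100 µM, or lower empirically chosen doses), in triplicate. Cultures were grown 44 h at 30 °C, or 72 h where needed.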

[5] = target: T1, rat IDE; experiment: a-Factor production bioassay; assay type: cell-based; settings: 72 h, relative to DMSO-treated control

SMILES	% Activity IDE [1] [%]	% Activity Ste23p [2] [%]	Saturation of activation ([3]; highest concentration tested 1 mM)	dose-response profile [3]	yeast saturation density relative to DMSO-treated control [4]	IDE-mediated a-factor production in vivo ([5]; 100 µM compound)	yeast saturation density relative to DMSO-treated culture ([4]; 44 h) [%]	IDE-mediated a-factor production in vivo ([5]; 12.5 µM compound)	IDE-mediated a-factor production in vivo ([5]; 50 µM compound)	yeast culture density relative to DMSO-treated culture ([4]; incubation extended to 72 h) [%]	saturated growth of treated yeast cultures ([4]; lowest concentration evaluated 12.5 µM, 44 h)	IDE-mediated a-factor production in vivo ([5]; 25 µM compound)
O=S(=O)(O)CCCc1cccc2ccccc12 [Compound 1]	195.4 ± 12.2	112.0 ± 5.4	not achieved	classic sigmoidal dose-responses	> 90%							
Cn1ncc2c(NCCc3ccccc3)nc(Cl)nc21 [Compound 2]	170.3 ± 16.0	117.2 ± 2.8		classic sigmoidal dose-responses		reduced the yield of a-factor produced						
O=S(=O)(O)c1cc(O)c2c(O)c(N=Nc3cccc4ccccc34)c(S(=O)(=O)O)cc2c1 [Compound 3]	356.0 ± 16.0	90.4 ± 0.6		inverted bell-shaped activation curve	> 90%	enhanced a-factor production in vivo						
Nc1nc(SCc2ccccc2Cl)cc(C(=O)O)n1 [Compound 5]	263.5 ± 1.0	103.4 ± 1.6		inverted bell-shaped activation curve			> 90	enhanced a-factor production in vivo				
O=C(CCN1CC2CCC(CC2)C1)c1cccs1 [Compound 6]	230.7 ± 13.5	82 ± 0.3		classic sigmoidal dose-responses	completely inhibited growth		> 90		enhanced a-factor production in vivo			
O=C(O)c1ccc(Oc2nc3ccccc3s2)cc1 [Compound 7]	186.6 ± 7.4	102.1 ± 1.7		classic sigmoidal dose-responses		reduced the yield of a-factor produced				> 85	did not achieve saturated growth	
O=[N+]([O-])/C=C/c1cc2ccccc2[nH]1 [Compound 8]	195.0 ± 14.0	80.1 ± 6.0		inverted bell-shaped activation curve	completely inhibited growth		> 90					enhanced a-factor production in vivo
